From ChEMBL document CHEMBL2417539, “1-substituted (Dibenzo[b,d]thiophen-4-yl)-2-morpholino-4H-chromen-4-ones endowed with dual DNA-PK/PI3-K inhibitory activity” (J Med Chem, 2013)
Converted amounts (≈) assume the structure as drawn.

Assays:
HeLa [1] = test: Antiproliferative activity against human HeLa cells assessed as cell survival ratio at 0.1 uM treated 1 hr before 2Gy ionizing radiation measured after 6 to 8 days by DMR clonogenic assay; format: functional
Summary of the method: (§1)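 HeLa cells seeded in 6-well dishes, incubated overnight at 37 °C/5% CO2, pre-treated 1 h with vehicle or inhibitor (0.1 or 0.5 μM), then given 2 Gy X-ray IR and held overnight. Medium then replaced without compound and culture continued 6-8 days. Colonies Giemsa-stained and counted automatically. DMR = % survival (vehicle, 2 Gy) / % survival (compound, 2 Gy).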

Cytochrome P450 2D6 = Cytochrome P450 2D6 (Homo sapiens, UniProt P10635); test: Inhibition of CYP2D6 (unknown origin); format: ADME
Cytochrome P450 2C19 = Cytochrome P450 2C19 (Homo sapiens, UniProt P33261); test: Inhibition of CYP2C19 (unknown origin); format: ADME
[2] = Lipophilicity, log D of the compound; format: physicochemical; conditions: octanol/water
Cytochrome P450 3A4 = Cytochrome P450 3A4 (Homo sapiens, UniProt P08684); test: Inhibition of CYP3A4 (unknown origin); format: ADME
[3] = biological target: T1, DNA-dependent protein kinase catalytic subunit (Homo sapiens, UniProt P78527); test: Inhibition of human DNA-PK using GST-tagged p53N66 as substrate after 1 hr by ELISA-based chemiluminiscence assay
Cytochrome P450 2C9 = Cytochrome P450 2C9 (Homo sapiens, UniProt P11712); test: Inhibition of CYP2C9 (unknown origin); format: ADME
Cytochrome P450 1A2 = biological target: T2, Cytochrome P450 1A2 (Homo sapiens, UniProt P05177); test: Inhibition of CYP1A2 (unknown origin); format: ADME
T2 sequence (P05177 whole entry): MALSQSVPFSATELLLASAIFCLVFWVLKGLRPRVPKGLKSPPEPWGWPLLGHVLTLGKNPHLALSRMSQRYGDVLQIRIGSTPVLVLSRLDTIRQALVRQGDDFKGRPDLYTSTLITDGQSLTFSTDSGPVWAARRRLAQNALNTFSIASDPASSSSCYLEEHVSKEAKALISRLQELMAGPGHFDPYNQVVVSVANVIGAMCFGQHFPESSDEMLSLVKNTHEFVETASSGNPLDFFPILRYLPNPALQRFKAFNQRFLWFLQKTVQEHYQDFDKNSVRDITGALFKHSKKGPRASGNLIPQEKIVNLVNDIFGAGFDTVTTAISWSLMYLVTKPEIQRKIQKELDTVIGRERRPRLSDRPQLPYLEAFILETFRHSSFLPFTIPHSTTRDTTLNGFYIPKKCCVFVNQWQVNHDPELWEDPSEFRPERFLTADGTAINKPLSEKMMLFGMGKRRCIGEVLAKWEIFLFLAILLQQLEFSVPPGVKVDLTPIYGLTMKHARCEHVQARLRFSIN

[4] = biological target: T1, DNA-dependent protein kinase catalytic subunit; test: Inhibition of DNA-PK autophosphorylation at S2056 in human HeLa cells; format: cell-based
[5] = Aqueous solubility of the compound at pH 7.4; format: physicochemical; conditions: buffer
[6] = Fraction unbound in human Plasma; format: ADME, cell-free
HeLa [7] = test: Antiproliferative activity against human HeLa cells assessed as cell survival ratio at 0.5 uM treated 1 hr before 2Gy ionizing radiation measured after 6 to 8 days by DMR clonogenic assay; format: functional; summary of the method: as §1
[8] = biological target: Voltage-gated inwardly rectifying potassium channel KCNH2 (Homo sapiens, UniProt Q12809); test: Inhibition of human ERG expressed in cisapride treated CHO cells by Ion Works assay
[9] = biological target: Phosphatidylinositol 4,5-bisphosphate 3-kinase catalytic subunit gamma isoform (Homo sapiens, UniProt P48736); test: Inhibition of PI-3K gamma (unknown origin)
[10] = biological target: Serine/threonine-protein kinase mTOR (Homo sapiens, UniProt P42345); test: Inhibition of mTOR (unknown origin)
[11] = biological target: Aurora kinase B (Homo sapiens) (UniProt Q96GD4); test: Inhibition of Aurora kinase B (unknown origin); conditions: concentration not given here
[12] = biological target: Phosphatidylinositol 4,5-bisphosphate 3-kinase catalytic subunit alpha isoform (Homo sapiens, UniProt P42336); test: Inhibition of PI-3K alpha (unknown origin)
[13] = biological target: Phosphatidylinositol 4,5-bisphosphate 3-kinase catalytic subunit beta isoform (Homo sapiens, UniProt P42338); test: Inhibition of PI-3K beta (unknown origin)
HeLa [14] = test: Antiproliferative activity against human HeLa cells assessed as cell viability after 6 to 8 days by DMR clonogenic assay; format: cell-based
[15] = biological target: T3, Phosphatidylinositol 4,5-bisphosphate 3-kinase catalytic subunit delta isoform (Homo sapiens, UniProt O00329); test: Inhibition of PI-3K delta (unknown origin)
T3 sequence (O00329 whole entry): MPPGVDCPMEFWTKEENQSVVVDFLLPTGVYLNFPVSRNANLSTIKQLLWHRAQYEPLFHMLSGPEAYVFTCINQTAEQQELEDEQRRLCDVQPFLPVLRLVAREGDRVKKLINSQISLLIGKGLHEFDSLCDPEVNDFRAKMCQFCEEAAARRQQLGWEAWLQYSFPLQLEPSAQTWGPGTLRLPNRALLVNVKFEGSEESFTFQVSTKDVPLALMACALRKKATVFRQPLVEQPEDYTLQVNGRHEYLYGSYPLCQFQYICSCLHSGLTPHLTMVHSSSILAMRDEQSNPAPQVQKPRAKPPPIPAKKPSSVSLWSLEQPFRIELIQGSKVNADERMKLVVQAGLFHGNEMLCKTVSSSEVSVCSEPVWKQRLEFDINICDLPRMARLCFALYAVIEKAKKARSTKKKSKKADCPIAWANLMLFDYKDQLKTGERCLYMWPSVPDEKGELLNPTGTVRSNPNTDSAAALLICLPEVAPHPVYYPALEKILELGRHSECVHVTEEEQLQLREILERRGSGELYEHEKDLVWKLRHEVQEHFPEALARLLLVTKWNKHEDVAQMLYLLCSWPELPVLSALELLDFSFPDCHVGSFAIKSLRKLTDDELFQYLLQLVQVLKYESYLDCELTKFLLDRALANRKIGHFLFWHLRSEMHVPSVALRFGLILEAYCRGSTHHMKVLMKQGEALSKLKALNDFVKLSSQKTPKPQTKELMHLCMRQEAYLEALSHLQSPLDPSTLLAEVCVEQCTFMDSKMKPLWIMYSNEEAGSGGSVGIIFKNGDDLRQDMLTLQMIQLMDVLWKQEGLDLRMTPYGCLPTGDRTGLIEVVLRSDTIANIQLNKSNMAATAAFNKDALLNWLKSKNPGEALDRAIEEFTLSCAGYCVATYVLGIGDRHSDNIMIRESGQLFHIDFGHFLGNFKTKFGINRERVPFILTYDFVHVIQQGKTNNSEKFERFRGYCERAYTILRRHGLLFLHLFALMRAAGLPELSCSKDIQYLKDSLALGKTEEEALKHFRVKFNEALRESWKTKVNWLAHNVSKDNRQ

[16] = biological target: Serine/threonine-protein kinase ATR (Homo sapiens, UniProt Q13535); test: Inhibition of ATR (unknown origin)
[17] = biological target: Serine-protein kinase ATM (Homo sapiens, UniProt Q13315); test: Inhibition of ATM (unknown origin)
[18] = biological target: T1, DNA-dependent protein kinase catalytic subunit; test: Inhibition of DNA-PK (unknown origin)

T1 sequence (P78527 whole entry): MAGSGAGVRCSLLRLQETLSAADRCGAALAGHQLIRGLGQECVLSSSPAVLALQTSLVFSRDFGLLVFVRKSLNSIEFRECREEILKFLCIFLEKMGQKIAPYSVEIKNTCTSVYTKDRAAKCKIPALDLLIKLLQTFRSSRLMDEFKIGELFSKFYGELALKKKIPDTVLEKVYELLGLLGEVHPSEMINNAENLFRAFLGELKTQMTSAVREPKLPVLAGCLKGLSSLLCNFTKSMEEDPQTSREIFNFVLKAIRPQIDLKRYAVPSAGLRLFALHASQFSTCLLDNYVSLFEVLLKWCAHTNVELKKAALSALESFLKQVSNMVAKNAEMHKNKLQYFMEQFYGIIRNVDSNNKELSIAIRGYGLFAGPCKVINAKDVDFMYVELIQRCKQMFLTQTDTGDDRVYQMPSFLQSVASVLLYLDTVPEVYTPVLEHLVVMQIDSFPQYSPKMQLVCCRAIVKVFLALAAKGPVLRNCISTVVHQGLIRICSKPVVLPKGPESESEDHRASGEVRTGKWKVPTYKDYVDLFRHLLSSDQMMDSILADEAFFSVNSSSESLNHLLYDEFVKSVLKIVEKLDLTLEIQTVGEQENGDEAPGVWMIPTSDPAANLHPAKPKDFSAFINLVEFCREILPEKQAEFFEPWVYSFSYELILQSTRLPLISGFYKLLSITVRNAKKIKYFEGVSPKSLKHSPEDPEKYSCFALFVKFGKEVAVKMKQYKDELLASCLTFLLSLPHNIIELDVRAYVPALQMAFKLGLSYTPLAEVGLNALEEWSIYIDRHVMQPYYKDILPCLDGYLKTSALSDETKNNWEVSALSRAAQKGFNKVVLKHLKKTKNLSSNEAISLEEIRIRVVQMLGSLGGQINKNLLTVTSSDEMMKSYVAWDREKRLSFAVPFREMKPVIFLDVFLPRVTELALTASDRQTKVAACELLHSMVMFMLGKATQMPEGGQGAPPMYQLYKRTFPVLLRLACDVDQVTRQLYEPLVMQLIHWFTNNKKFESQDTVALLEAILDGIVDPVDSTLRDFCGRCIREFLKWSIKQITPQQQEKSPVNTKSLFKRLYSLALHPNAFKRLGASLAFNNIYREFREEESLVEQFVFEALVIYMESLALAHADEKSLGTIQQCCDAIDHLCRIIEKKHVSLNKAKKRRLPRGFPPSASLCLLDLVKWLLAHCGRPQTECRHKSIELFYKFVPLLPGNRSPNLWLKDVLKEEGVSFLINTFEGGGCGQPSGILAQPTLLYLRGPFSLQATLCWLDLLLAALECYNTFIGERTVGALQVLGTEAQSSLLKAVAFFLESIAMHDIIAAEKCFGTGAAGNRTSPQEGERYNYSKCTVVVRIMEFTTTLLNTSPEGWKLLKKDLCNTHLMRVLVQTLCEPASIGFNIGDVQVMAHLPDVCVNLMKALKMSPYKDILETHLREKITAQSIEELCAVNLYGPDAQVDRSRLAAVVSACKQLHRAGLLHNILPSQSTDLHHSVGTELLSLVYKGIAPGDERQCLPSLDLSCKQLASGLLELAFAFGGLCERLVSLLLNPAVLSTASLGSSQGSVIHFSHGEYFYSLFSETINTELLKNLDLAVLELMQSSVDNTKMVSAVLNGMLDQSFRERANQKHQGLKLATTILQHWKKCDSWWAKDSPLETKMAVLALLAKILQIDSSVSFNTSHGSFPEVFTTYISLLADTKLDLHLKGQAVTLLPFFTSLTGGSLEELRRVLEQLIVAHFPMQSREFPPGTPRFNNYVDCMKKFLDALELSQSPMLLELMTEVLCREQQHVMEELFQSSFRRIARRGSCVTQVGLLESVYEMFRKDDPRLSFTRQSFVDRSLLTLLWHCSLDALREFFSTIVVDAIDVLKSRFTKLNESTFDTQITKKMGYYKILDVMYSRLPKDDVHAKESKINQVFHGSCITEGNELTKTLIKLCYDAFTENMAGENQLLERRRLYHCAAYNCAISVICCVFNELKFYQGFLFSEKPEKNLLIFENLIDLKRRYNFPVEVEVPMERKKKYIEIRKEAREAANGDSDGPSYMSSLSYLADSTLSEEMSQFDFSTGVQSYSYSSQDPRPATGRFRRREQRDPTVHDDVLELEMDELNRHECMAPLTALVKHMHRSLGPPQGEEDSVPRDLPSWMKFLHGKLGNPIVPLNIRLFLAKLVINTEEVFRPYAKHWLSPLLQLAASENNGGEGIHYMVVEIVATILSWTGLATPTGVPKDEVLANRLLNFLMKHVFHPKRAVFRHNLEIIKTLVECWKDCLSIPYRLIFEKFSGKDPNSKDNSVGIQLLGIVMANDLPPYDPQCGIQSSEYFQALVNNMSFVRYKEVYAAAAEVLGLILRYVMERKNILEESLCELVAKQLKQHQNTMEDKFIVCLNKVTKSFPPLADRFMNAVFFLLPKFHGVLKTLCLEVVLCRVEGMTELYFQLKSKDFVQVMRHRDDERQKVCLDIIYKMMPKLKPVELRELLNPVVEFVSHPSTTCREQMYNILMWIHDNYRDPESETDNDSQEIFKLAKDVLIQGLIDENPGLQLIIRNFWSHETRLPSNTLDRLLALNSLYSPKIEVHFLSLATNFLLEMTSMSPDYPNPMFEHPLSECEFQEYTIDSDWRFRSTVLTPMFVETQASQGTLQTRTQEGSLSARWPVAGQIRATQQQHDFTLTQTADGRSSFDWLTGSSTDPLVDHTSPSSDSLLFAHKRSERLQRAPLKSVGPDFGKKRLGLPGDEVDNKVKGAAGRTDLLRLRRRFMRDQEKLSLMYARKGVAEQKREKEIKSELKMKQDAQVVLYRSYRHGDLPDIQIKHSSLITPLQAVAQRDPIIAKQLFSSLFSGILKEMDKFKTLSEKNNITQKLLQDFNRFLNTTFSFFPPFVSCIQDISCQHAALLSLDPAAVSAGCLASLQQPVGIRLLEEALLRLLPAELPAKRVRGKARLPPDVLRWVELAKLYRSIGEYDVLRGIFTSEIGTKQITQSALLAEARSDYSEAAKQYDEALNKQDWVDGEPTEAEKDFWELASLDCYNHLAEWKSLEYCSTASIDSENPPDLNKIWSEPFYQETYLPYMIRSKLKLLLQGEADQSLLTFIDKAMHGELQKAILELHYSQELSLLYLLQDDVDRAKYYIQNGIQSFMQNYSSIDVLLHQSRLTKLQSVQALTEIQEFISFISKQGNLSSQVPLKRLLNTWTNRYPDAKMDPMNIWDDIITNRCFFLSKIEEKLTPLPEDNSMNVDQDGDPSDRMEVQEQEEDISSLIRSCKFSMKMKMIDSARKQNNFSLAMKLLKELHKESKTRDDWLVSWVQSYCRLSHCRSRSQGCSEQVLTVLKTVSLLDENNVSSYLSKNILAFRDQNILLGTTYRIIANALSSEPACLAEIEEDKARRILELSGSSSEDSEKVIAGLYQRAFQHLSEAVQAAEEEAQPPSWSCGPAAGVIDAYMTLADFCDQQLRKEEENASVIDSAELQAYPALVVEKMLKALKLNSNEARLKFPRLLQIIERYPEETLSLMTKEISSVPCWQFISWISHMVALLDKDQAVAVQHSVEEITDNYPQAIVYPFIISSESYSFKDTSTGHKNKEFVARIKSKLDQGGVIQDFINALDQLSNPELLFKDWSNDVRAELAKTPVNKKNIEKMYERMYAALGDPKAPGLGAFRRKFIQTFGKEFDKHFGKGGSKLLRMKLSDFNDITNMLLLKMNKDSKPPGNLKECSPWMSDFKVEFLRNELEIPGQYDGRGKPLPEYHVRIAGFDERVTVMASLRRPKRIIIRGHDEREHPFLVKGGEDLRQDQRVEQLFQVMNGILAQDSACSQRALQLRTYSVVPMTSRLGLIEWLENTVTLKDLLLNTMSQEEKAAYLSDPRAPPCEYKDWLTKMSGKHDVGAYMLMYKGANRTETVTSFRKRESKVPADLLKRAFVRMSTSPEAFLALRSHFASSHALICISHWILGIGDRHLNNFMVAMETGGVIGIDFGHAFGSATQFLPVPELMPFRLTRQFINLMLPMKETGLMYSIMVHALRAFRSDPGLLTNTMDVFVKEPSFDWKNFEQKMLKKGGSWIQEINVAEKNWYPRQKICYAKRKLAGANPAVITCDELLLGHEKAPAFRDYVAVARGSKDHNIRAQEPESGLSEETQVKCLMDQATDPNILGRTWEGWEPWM
Sequence of Cytochrome P450 2C9 (P11712 whole entry): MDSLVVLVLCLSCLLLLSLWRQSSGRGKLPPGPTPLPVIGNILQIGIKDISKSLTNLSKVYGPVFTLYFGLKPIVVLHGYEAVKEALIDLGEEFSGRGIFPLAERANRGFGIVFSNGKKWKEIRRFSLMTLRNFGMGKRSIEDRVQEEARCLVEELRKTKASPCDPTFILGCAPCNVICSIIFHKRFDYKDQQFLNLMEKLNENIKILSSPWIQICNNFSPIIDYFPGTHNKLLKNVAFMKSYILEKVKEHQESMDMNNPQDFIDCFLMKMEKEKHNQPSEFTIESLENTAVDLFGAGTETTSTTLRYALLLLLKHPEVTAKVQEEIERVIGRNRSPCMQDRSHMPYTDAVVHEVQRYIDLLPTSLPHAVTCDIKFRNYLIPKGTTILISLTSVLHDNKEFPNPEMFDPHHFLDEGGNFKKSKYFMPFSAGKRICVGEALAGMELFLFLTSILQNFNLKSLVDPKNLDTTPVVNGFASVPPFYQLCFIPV
Sequence of Cytochrome P450 3A4 (P08684 whole entry): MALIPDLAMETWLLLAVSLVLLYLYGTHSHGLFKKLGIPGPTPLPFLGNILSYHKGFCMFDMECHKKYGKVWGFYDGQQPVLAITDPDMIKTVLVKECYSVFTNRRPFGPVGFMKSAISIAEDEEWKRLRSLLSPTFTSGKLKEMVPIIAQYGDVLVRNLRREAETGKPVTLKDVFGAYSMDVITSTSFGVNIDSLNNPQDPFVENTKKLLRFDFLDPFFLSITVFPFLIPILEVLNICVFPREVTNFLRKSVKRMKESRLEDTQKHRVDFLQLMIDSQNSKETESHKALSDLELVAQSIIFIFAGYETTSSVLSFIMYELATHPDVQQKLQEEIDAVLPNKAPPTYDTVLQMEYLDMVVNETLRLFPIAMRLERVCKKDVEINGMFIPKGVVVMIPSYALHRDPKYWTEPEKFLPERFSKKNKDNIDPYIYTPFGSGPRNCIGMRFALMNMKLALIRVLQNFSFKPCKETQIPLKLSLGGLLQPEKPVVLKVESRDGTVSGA

IC50 (Cytochrome P450 2D6) | IC50 (Cytochrome P450 2C19) | logD [2] | IC50 (Cytochrome P450 3A4) | IC50 [3] | IC50 (Cytochrome P450 2C9) | IC50 (Cytochrome P450 1A2) | EC50 [4] | solubility [5] | fraction unbound [6] | IC50 [9] | IC50 [10] | IC50 [13] | IC50 [15] | IC50 [16] | IC50 [17] | SMILES | Ratio (HeLa [1]) | Ratio (HeLa [7]) | IC50 [8] | also measured
> 10000 nM | > 10000 nM | 2.7 | > 10000 nM | 5 nM | > 10000 nM | > 10000 nM | 109 nM | 154 µM (≈ 92.2 µg/mL) | 0.098 | – | – | – | – | – | – | O=C(CN1CCN(CCO)CC1)Nc1ccc(-c2cccc3c(=O)cc(N4CCOCC4)oc23)c2sc3ccccc3c12 | 2 | 8.4 | > 30000 nM | –
> 10000 nM | > 10000 nM | 3 | > 10000 nM | 12 nM | > 10000 nM | > 10000 nM | 426 nM | 5 µM (≈ 2.84 µg/mL) | 0.036 | – | – | – | – | – | – | CN1CCN(CC(=O)Nc2ccc(-c3cccc4c(=O)cc(N5CCOCC5)oc34)c3sc4ccccc4c23)CC1 | 2.4 | 7.4 | > 10000 nM | –
> 10000 nM | > 10000 nM | 3.05 | > 10000 nM | – | > 10000 nM | > 10000 nM | 136 nM | 161 µM (≈ 93.8 µg/mL) | 0.036 | 590 nM | 10000 nM | 0.5 nM | < 0.1 nM | > 10000 nM | > 10000 nM | CCN1CCN(CC(=O)Nc2ccc(-c3cccc4c(=O)cc(N5CCOCC5)oc34)c3sc4ccccc4c23)CC1 | – | – | – | inhibition [11]: 44%; IC50 [12]: 4 nM; IC50 (HeLa [14]): > 25000 nM
– | – | > 4.3 | – | 42 nM | – | – | 212 nM | < 0.2 µM | 0.0004 | 220 nM | 2400 nM | 16 nM | 30 nM | > 10000 nM | > 10000 nM | O=c1cc(N2CCOCC2)oc2c(-c3cccc4c3sc3ccccc34)cccc12 | 2.2 | 2.8 | 14000 nM | IC50 [18]: 40 nM
